The target in series [1] is T1, Tyrosinase (Agaricus bisporus) (UniProt O42713).
T1 sequence (whole entry): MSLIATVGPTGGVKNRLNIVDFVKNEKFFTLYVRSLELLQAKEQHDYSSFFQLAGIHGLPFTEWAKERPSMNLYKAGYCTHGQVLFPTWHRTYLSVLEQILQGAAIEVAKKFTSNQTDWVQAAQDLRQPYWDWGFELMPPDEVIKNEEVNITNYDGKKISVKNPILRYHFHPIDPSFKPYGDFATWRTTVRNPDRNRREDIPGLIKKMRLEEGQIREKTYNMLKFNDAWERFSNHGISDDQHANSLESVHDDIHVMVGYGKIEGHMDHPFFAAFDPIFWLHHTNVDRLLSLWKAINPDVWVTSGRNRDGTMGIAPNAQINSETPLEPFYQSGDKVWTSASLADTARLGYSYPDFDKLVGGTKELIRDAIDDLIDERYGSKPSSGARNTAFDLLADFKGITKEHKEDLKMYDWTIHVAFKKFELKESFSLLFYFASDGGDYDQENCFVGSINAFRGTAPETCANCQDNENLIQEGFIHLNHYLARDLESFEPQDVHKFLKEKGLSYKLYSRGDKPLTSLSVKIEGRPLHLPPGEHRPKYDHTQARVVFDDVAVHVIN
The series is described as follows: Inhibition of mushroom tyrosinase using L-DOPA substrate at 50 to 100 uM incubated for 10 mins. Summed up:
(§1)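 Mushroom tyrosinase (25 µL of 100 µg/mL aqueous solution) added to 0.1 M phosphate buffer pH 6.8, 2.5 mM L-DOPA (stock), water and inhibitor in DMSO. Incubated 25 °C for 10 min, absorbance at 475 nm. %inhibition = (1−A/B)×100 against a DMSO-only reference. Single-point tests at 50 or 100 µM; kojic acid as reference. Triplicate, mean with standard error.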

A short description of series [2]: Antioxidant activity assessed as inhibition of lipid peroxidation after 48 hrs by ferric thiocyanate assay. Type of series: functional. The essentials: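 Lipid peroxidation run in an emulsified system with antioxidant at 90 µM final, 50 °C in the dark for 48 h. Ferric thiocyanate read-out: absorbance at 500 nm 3 min after colour development. Trolox as positive control. Triplicate, mean with standard error.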

The test system of series [3] is Radical scavenging activity. Kind of series: Antioxidant activity assessed as DPPH radical scavenging activity by UV/Visible spectrophotometry. It is filed as functional. Summed up:
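DPPH in methanol; antioxidant:DPPH molar ratio 0.25 for caffeic/dihydrocaffeic acids and their conjugates, 0.50 for p-coumaric, ferulic, sinapic acids and their conjugates. 10 min at 25 °C, absorbance at 516 nm. %RSA = (1−A/B)×100, B = methanol in place of sample. Triplicate, mean with standard error.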
In general terms: Loss of DPPH colour is used to gauge radical scavenging.

Series [4] can be described thus: Toxicity against mouse Mel-Ab cells at 100 uM by CCK-8 assay.
The test system of series [5] is Mel-Ab. Kind of series: (§2) Inhibition of TPA-stimulated melanogenesis in mouse Mel-Ab cells at 100 uM after 4 days. It is filed as functional.
In series [6] the target is T1, Tyrosinase (Agaricus bisporus). Kind of series: Inhibition of mushroom tyrosinase using L-DOPA substrate at 100 uM incubated for 10 mins. The essentials: as §1
Series [7] can be described thus: as §2. Type of series: functional. The settings on record: 96 h.
In series [8] the target is T2, Tyrosinase (Agaricus bisporus, UniProt O42713).
T2 sequence (O42713 whole entry): T1 sequence (whole entry)
Kind of series: Inhibition of mushroom tyrosinase using L-DOPA substrate incubated for 10 mins.

Calls of active or inactive are those of the source. No cut-off for these calls is given here.

A word on the inhibition: it is how much of the control response was suppressed. Regarding `COc1cc(/C=C/C(=O)N2CCCC2C(=O)NO)ccc1O` (centres undefined), the inhibition entry in series [1] is “inactive”. For the same compound, in series [2], the inhibition result is “Active”. For the same compound, in series [3], the outcome was Active. Moreover, the Activity entry in series [4] was “Non-toxic”.
For the compound `COc1cc(/C=C/C(=O)NC(Cc2ccccc2)C(=O)NO)ccc1O` (centres undefined), the inhibition entry in series [5] and in series [1] was “inactive” throughout. Moreover, the inhibition entry in series [2] is “Active”. The result in series [3] was Active. Further, the Activity entry in series [4] is “Non-toxic”.
As for `O=C(NO)C1CCCN1C(=O)/C=C/c1ccc(O)cc1` (centres undefined), the inhibition result in series [1] was “Active”. Also, the inhibition entry in series [2] was “inactive”. In series [3], the result was inactive.
With `CC(=O)N1CCCC1C(=O)NO` (centres undefined), in series [6], the inhibition came out at 5%.
As for `O=C(NO)C1CCCN1C(=O)/C=C/c1ccc(O)c(O)c1` (centres undefined), in series [7], the inhibition at 100 µM stood at 30%. In addition, the inhibition result in series [1] and in series [2] was “Active” throughout. Also, the result in series [3] was Active. The Activity entry in series [4] is “Non-toxic”.
As to `O=C(O)/C=C/c1ccc(O)c(O)c1` [CAFFEIC ACID], the Activity entry in series [4] is reported as “Toxic”.
For `CC(=O)NC(Cc1ccccc1)C(=O)NO` (centres undefined), the inhibition in series [6] stood at 6%.
Consider `O=C(O)/C=C/c1ccc(O)cc1`, for which the inhibition entry in series [2] was “inactive”. For the same compound, the outcome in series [3] was inactive.
With `O=C(NO)C1CCCN1C(=O)CCc1ccc(O)c(O)c1` (centres undefined), the inhibition entry in series [1] and in series [2] was “inactive” throughout.
For the compound `COc1cc(/C=C/C(=O)NC(Cc2ccccc2)C(=O)NO)cc(OC)c1O` (centres undefined), testing at 100 µM in series [7] gave an inhibition of 30%. The inhibition entry in series [1] is “inactive”. Besides, the inhibition result in series [2] is “Active”. In series [4], the Activity result was “Non-toxic”.
Broadly, the IC50 is the point on the concentration scale where inhibition reaches its midpoint. The compound `NC(=O)C(Cc1ccccc1)NC(=O)OCc1cc(=O)c(O)co1` (centres undefined) showed an IC50 in series [8] of 4.2 µM.
Regarding `COc1cc(/C=C/C(=O)O)ccc1O`, the inhibition entry in series [1] was “inactive”. The result in series [3] was Active.
`O=C(/C=C/c1ccc(O)c(O)c1)NC(Cc1ccccc1)C(=O)NO` (centres undefined): the inhibition entry in series [5], in series [1] and in series [2] was “Active” each time. Moreover, the IC50 in series [8] worked out at 4.9 µM. Besides, the Activity result in series [4] is “Non-toxic”.
For the compound `O=C(CCc1ccc(O)c(O)c1)NC(Cc1ccccc1)C(=O)NO` (centres undefined), the inhibition result in series [1] and in series [2] was “inactive” each time.
Turning to `COc1cc(/C=C/C(=O)O)cc(OC)c1O`, in series [1], the inhibition result is “inactive”.
In series [7], `COc1cc(/C=C/C(=O)N2CCCC2C(=O)NO)cc(OC)c1O` (centres undefined) gave an inhibition at 100 µM of 30%. Further, in series [1], the inhibition result is “inactive”. The inhibition entry in series [2] is “Active”. In addition, the result in series [3] was Active. In addition, the Activity result in series [4] is recorded as “Non-toxic”.
Regarding `O=C(O)CCc1ccc(O)c(O)c1`, the inhibition result in series [2] is “inactive”.
For the compound `O=C(/C=C/c1ccc(O)cc1)NC(Cc1ccccc1)C(=O)NO` (centres undefined), the inhibition result in series [1] is “Active”. In series [2], the inhibition entry is “inactive”. In addition, in series [3], the result was inactive.
Turning to `OC[C@H]1O[C@@H](Oc2ccc(O)cc2)[C@H](O)[C@@H](O)[C@@H]1O`, the inhibition entry in series [5] is “Active”.
